Experimental data from ChEMBL document CHEMBL4613270, “Structure-Activity Relationship Study Enables the Discovery of a Novel Berberine Analogue as the RXRα Activator to Inhibit Colon Cancer” (J Med Chem, 2020).
Calls of active or inactive are those of the source. The rule behind the calls is not given here.

Key:
[1] = biological target: T1, Retinoic acid receptor RXR-alpha (Homo sapiens) (UniProt P19793); experiment: Activation of RXRalpha in human HCT116 cells assessed as increase in p21 (WAF1/CIP1) protein expression at 30 to 60 uM incubated for 15 hrs by Western blot analysis; format: cell-based; details: HCT-116
T1 sequence (whole entry): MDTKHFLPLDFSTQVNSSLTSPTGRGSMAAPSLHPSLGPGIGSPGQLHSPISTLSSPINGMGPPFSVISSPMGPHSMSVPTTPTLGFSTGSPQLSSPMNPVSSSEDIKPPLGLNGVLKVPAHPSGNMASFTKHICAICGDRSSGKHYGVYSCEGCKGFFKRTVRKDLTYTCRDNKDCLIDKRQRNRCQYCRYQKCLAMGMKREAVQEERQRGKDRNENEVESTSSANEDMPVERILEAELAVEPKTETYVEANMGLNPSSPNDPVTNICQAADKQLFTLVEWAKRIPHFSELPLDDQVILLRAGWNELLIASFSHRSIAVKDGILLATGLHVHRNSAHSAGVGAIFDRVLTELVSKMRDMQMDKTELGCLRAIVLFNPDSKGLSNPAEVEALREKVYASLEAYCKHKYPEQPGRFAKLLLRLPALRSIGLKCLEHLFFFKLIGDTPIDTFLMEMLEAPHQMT

[2] = biological target: T1, Retinoic acid receptor RXR-alpha (Homo sapiens); experiment: Activation of RXRalpha in human HCT116 cells assessed as induction of beta-catenin protein degradation at 30 to 60 uM incubated for 15 hrs by Western blot analysis; format: cell-based; details: HCT-116
[3] = biological target: T1, Retinoic acid receptor RXR-alpha (Homo sapiens); experiment: In-vivo activation of RXRalpha in BALB/c mouse xenografted with human KM12C cells assessed as reduction in Cdc2 protein expression at 100 mg/kg, ig dosed daily for 15 days by immunohistochemistry analysis; format: functional, organism-based
How it was run: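 KM12C cells (1×10^6 per mouse in 100 μL HBSS) injected subcutaneously into both flanks of nude mice; after seven days, randomized to three groups, dosed intragastrically once daily for 15 days with vehicle (CMC-Na) or 100 mg/kg compound; mice euthanized and tumors removed for analysis.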

[4] = biological target: T1, Retinoic acid receptor RXR-alpha (Homo sapiens); experiment: Activation of RXRalpha LBD (unknown origin) expressed in human KM12C cells at 50 uM incubated for 15 hrs by luciferase reporter gene assay; format: cell-based
How it was run: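 KM12C co-transfected with pG5luc and pBIND-RXRα-LBD (Gal4-fusion one-hybrid); 20 h post-transfection treated 15 h with 50 μM compound; dual-luciferase read-out (firefly/Renilla) after passive lysis at 4 °C, 1 h; basal activity normalized to 1.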

HCT-116 = experiment: Inhibition of cell proliferation of human HCT116 cells incubated for 15 hrs by MTT assay; format: functional, cell-based; details: HCT-116, 15 h
How it was run: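 Cells plated at 1×10⁴ per well, incubated overnight at 37 °C, then exposed to a concentration series for 15 h. MTT (5 mg/mL stock) added for 4 h at 37 °C. Formazan dissolved in DMSO and absorbance read at 570 nm. IC50 derived from the dose-response curve.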

[5] = biological target: T1, Retinoic acid receptor RXR-alpha (Homo sapiens); experiment: Activation of RXRalpha in human SW620 cells assessed as reduction in c-Myc protein expression at 40 to 80 uM incubated for 15 hrs by Western blot analysis; format: cell-based; details: SW-620
[6] = biological target: T1, Retinoic acid receptor RXR-alpha (Homo sapiens); experiment: Activation of RXRalpha (unknown origin) expressed in human KM12C cells co-expressing beta-catenin assessed as induction of RXRalpha interaction with beta-catenin at 25 to 50 uM incubated for 15 hrs by mammalian two-hybrid assay; format: cell-based
How it was run: (§1)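 Mammalian two-hybrid: cells co-transfected by lipofection with pBIND-β-catenin/S33Y plus pACT-RXRα (RXRα–β-catenin) or pACT-c-Cbl (β-catenin–c-Cbl); 20 h after transfection, compound added for 15 h; cells lysed in passive lysis buffer, 4 °C, 1 h; firefly and Renilla luciferase read by dual-luciferase kit.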

[7] = Toxicity in BALB/c mouse xenografted with human KM12C cells assessed as effect on biochemical parameter by measuring triglyceride level at 100 mg/kg, ig dosed daily for 15 days by automatic chemistry analyzer based analysis (reference value: 0.96 +/- 0.056 mmol/L); format: organism-based; details: in vivo, po, 360 h
[8] = Toxicity in BALB/c mouse xenografted with human KM12C cells assessed as effect on biochemical parameter by measuring IBIL level at 100 mg/kg, ig dosed daily for 15 days by automatic chemistry analyzer based analysis (reference value: 0.55 +/- 0.096 umol/L); format: organism-based; details: in vivo, po, 360 h
[9] = biological target: T1, Retinoic acid receptor RXR-alpha (Homo sapiens); experiment: Activation of RXRalpha in human HCT116 cells assessed as inhibition of Wnt/beta-catenin-dependent transcriptional activity at 30 to 60 uM incubated for 15 hrs by TOP/FOP luciferase assay; format: cell-based; details: HCT-116
How it was run: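 TOP/FOP reporter: cells co-transfected by lipofection with pRL-TK plus TOPflash or FOPflash; compound added 20 h after transfection for 15 h; passive lysis at 4 °C, 1 h; firefly and Renilla luciferase measured by dual-luciferase assay.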

[10] = biological target: T1, Retinoic acid receptor RXR-alpha (Homo sapiens); experiment: Induction of conformational changes in His-tagged RXRalpha LBD (unknown origin) expressed in Escherichia coli strain BL21 (DE3) at 5 uM by circular dichroism spectroscopic assay
How it was run: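 His-RXRα-LBD expressed in E. coli BL21(DE3) (0.1 mM IPTG, 16 °C, 16 h), Ni-NTA purified, diluted to 1 µM in 0.01 M phosphate buffer; compound 5 µM (0.01% DMSO). CD spectra recorded 180-260 nm at 25 °C, 0.1 cm path, 1 nm bandwidth, 20 nm/min, 5 min after compound addition.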

[11] = Half life in Sprague-Dawley rat at 100 mg/kg, ig measured after 0.083 to 36 hrs by LC-MS/MS analysis; format: ADME, organism-based; details: in vivo, po
How it was run: (§2)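 SD rats (200 ± 20 g) randomized to three groups; single intragastric dose of 100 mg/kg or vehicle (0.5% CMC-Na). Tail-vein blood (0.5 mL) drawn at 0.083, 0.25, 0.5, 1, 2, 4, 8, 12, 24 and 36 h. Plasma separated by centrifugation at 2000 rpm for 10 min, frozen at -80 °C, then quantified by LC-MS/MS.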

[12] = Tmax in Sprague-Dawley rat at 100 mg/kg, ig measured after 0.083 to 36 hrs by LC-MS/MS analysis; format: ADME, organism-based; details: in vivo, po; how it was run: as §2
[13] = biological target: T1, Retinoic acid receptor RXR-alpha (Homo sapiens); experiment: Activation of RXRalpha in human KM12C cells assessed as reduction in c-Myc mRNA expression at 25 to 50 uM incubated for 15 hrs by real-time PCR analysis; format: cell-based
[14] = biological target: T1, Retinoic acid receptor RXR-alpha (Homo sapiens); experiment: Activation of RXRalpha (unknown origin) expressed in human SW620 cells co-expressing beta-catenin and c-Cbl assessed as induction of beta-caten interaction with c-Cbl at 40 to 80 uM incubated for 15 hrs by mammalian two-hybrid assay; format: cell-based; details: SW-620; how it was run: as §1
[15] = Toxicity in BALB/c mouse xenografted with human KM12C cells assessed as effect on biochemical parameter by measuring creatinine level at 100 mg/kg, ig dosed daily for 15 days by automatic chemistry analyzer based analysis (reference value: 27.02 +/- 1.22 umol/L); format: organism-based; details: in vivo, po, 360 h
[16] = biological target: T1, Retinoic acid receptor RXR-alpha (Homo sapiens); experiment: Activation of RXRalpha in human HCT116 cells assessed as […] crease in p21 (WAF1/CIP1) mRNA expression at 30 to 60 uM incubated for 15 hrs by real-time PCR analysis; format: cell-based; details: HCT-116

Structure (SMILES): COc1ccc2c(c1)CC[n+]1cc3c(OC)cccc3cc1-2.[Cl-]
- Activity [1]: Active
- Activity [2]: Active
- Activity [3]: Active
- Activity [4]: Active
- IC50 (HCT-116): 27.2 µM
- Activity [5]: Active
- Activity [6]: Active
- Activity [7]: 0.74 mmol/L
- Activity [8]: 0.52 µmol/L
- Activity [9]: Active
- Activity [10]: Active
- half-life [11]: 11.6 h
- Tmax [12]: 2 h
- Activity [13]: Active
- Activity [14]: Active
- Activity [15]: 28.95 µmol/L
- Activity [16]: Active

Structure (SMILES): COc1ccc2cc3[n+](cc2c1OC)CCc1cc2c(cc1-3)OCO2.[Cl-] [BERBERINE CHLORIDE]
- Activity [1]: Active
- Activity [2]: Active
- Activity [3]: Active
- Activity [4]: Active
- IC50 (HCT-116): 83.1 µM
- Activity [5]: Active
- Activity [6]: Active
- Activity [7]: 0.77 mmol/L
- Activity [8]: 0.4 µmol/L
- Activity [9]: Active
- Activity [10]: Active
- half-life [11]: 29 h
- Tmax [12]: 2 h
- Activity [13]: Active
- Activity [14]: Active
- Activity [15]: 24.36 µmol/L
- Activity [16]: Active
